Rad51 HR inh: human RAD51 strand exchange inhibitors, primary screen, biochemical, fluorescence; AID 1385, 2008; inhibition, % at 10 µM; hit rate 0.085% among 200,000; DNA repair protein RAD51 homolog 1 (Homo sapiens), Q06609; hRad51 DNA strand exchange, fluorescence dequenching;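 active = inhibition above 40% at the single screening dose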;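 also: 0% = DMSO control wells and 100% = blanks with heterologous ssDNA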
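Material: hRad51 filaments on single-stranded DNA; Reagent: Donor/quencher-labelled 47-bp dsDNA substrate; Compound: 10 µM final, single point; Schedule: 37 °C 15-min filament assembly, 30-min compound preincubation, 15-min exchange; Technique: FRET fluorescence, excitation 485 nm, emission 520 nm; Benchmarks: control wells and blank wells on each plate.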
CHT allo act: CHT positive allosteric modulators, primary screen, cell-based, membrane potential dye, choline EC20 | hit rate 0.49% among 310,000 | B-score at 10 µM | CHT-expressing cells; stronger effect = higher value; LV-AA mutant CHT in HEK293 cells | High affinity choline transporter 1 (Homo sapiens), Q9GZV3;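 active = initial fluorescence not abnormally high and integrated response B-score, plate-corrected, over 3 SD above library mean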
Target sequence (Q9GZV3 whole entry, looked up): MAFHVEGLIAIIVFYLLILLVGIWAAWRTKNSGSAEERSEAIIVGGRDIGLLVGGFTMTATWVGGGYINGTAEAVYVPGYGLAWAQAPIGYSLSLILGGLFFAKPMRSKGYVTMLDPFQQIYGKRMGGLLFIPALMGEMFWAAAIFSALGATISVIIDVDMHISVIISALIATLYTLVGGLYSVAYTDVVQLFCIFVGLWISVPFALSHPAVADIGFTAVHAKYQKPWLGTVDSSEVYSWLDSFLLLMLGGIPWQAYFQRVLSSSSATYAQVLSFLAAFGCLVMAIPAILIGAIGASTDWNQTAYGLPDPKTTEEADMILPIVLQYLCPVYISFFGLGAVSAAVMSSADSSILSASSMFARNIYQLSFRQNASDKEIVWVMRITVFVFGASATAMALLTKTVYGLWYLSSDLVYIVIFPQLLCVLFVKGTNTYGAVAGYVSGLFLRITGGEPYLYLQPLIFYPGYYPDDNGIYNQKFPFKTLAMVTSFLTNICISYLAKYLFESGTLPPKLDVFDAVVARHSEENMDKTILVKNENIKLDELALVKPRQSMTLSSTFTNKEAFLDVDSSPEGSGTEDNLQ
CHT inh: inhibitors of human choline transporter CHT; AID 488975, 2010; CHT-expressing cells, membrane potential dye, choline response; stronger effect = lower value; B-score at 10 µM; High affinity choline transporter 1 (Homo sapiens), Q9GZV3; hit rate 0.86% among 310,000;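 active = B-score over 3 SD under the library average, and starting fluorescence ratio not unusually high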;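 also: choline stimulus applied at its EC90 after an EC20 pre-addition; B-score computed on integrated fluorescence ratio after choline addition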
Cl transport mod: KCC2 cotransporter modulators, thallium flux, primary screen, cell-based, HEK293 KCC2, FluoZin-2 fluorescence, MLSMR; B-score of Tl+ flux slope (higher = more flux/activation; lower = inhibition) at 10 µM; hit rate 2.2% among 190,000; AID 1456, 2008; KCC2 cells, thallium flux FluoZin-2 fluorescence; Solute carrier family 12 member 5 (Homo sapiens), Q9H2X9;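 active = thallium flux slope and its plate-corrected score both differing from the plate sample mean at a set confidence after two filtering rounds, in either direction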;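 also: slope of fluorescence scaled to starting intensity during 10 to 20 s after thallium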
CHT activ conf: CHT activators, confirmation, cell-based, membrane potential dye, duplicate; shares compounds with CHT allo act; AID 504833, 2011; activation, % at 10 µM; hit rate 91% among 2,500; CHT-expressing cells, membrane potential dye fluorescence (FDSS); % of choline EC20–EC90 response window; HEK293 expressing CHT LV-AA mutant; choline added at its EC20;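 active = primary screen active, with duplicate mean activation above negative control mean plus 3 SD, cut at about 11% in these data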
HEK293 MP dye: membrane potential response in parental HEK293 cells, counter-screen for CHT activator project, cell-based, membrane potential dye; hit rate 62% among 2,500; membrane potential dye fluorescence (FDSS); measured after EC20 choline addition; shares compounds with CHT allo act; ratio readout change at 10 µM, hits read low;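 active = duplicate-averaged ratio beyond 3 SD from buffer wells, up or down, though filed actives are nearly all decreases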
Numbers without * were called inactive; i = inactive; x = not tested or not shown. Hits are enriched below; roughly 2.6% of the tested compounds scored in any of these assays.

SMILES	Rad51 HR inh	CHT allo act	CHT inh	Cl transport mod	CHT activ conf	HEK293 MP dye
CCc1cc(=O)oc2cc(C)cc(OC(C)C(=O)NCCCN3CCOCC3)c12 (stereo unspecified)	x	i	i	x	43.4*	-32.9*
CS(=O)(=O)N1CCN(c2ccc([N+](=O)[O-])c(NCCN3CCOCC3)c2)CC1	x	i	i	0.791	32.1*	-40.4*
CC1CCN(c2nc3c(c(=O)n(C)c(=O)n3C)n2Cc2ccccc2)CC1	-7.2	6.61*	i	-0.238	7.1	i
Cc1cc(=O)n2nc(N3CCCC(C(=O)NCCc4ccc(Cl)cc4)C3)sc2n1 (stereo unspecified)	x	i	i	x	x	x
O=C(NC(=S)NCC1CCCO1)c1ccccc1Br (stereo unspecified)	2.1	i	i	2.53	x	x
Cc1ccnc(SCc2cn3c(C)cccc3n2)n1	16.9	7.05*	i	1.47	27.2*	-46.1*
Cc1ccc2c(CSc3nc4ccccc4c(=O)n3CCCO)cc(=O)oc2c1C	2.5	6.87*	i	0.104	14.7*	i
COc1ccc(C2C(CC(=O)O)=C(Nc3ccccc3)C(=O)N2c2ccccc2)cc1 (stereo unspecified)	4.0	i	i	-2.55	x	x
CCCCN(CC)CCNC(=S)Nc1ccc2nc(N3CCN(C)CC3)cc(C)c2c1	x	i	i	x	34.8*	i
O=C(CN1C(=O)c2ccccc2S1(=O)=O)Nc1ccc(S(=O)(=O)N2CCCCCC2)cc1	-2.1	i	i	x	x	x
COc1ccc(C(CCN2CCCC(C)C2)c2c(OC)cc(OC)c3c(C)cc(=O)oc23)cc1 (stereo unspecified)	1.0	i	i	-0.724	x	x
O=C(NCc1ccccc1)c1cc[n+](Cc2ccccc2)cc1	4.8	i	i	0.679	x	x
O=c1c2cnn(-c3ccccc3)c2nc(-c2cccs2)n1-c1ccc(Br)cc1	-6.8	i	i	-0.352	13.6*	i
CCCCN(CC)CCNC(=O)CCC(=O)Nc1ccc2nc(N3CCN(C)CC3)cc(C)c2c1	10.7	i	i	-0.404	41.6*	i
CN(C)C1=NC[C@H](Cc2ccccc2)N1CCCC1CCCC1	x	i	i	x	x	x
COc1ccc(CSCC(=O)N/N=C/c2ccc(OCC(=O)NCc3ccco3)cc2)cc1	0.1	i	i	-0.656	x	x
CN1CCc2c(sc3nc(SCC(N)=O)n(-c4ccccc4)c(=O)c23)C1	-35.0	i	i	-0.0987	40.5*	-33.8*
Cc1ccc(Cn2c(NCCCn3ccnc3)nc3c2c(=O)n(C)c(=O)n3C)cc1	-4.3	i	i	0.151	x	x
O=C(N/N=C/c1ccco1)c1ccc(OCc2ccccc2)cc1	-9.6	i	i	0.0506	x	x
Cc1nn2c(NCCN(C)C)c3c(nc2c1-c1ccccc1)CCCC3	15.2	i	i	-0.224	11.4*	-50.7*
Cc1cc(N)c2ccccc2n1	-3.8	8.05*	i	x	64.5*	-54.9*
O=C(Nc1cccc(NC(=O)c2ccccc2)n1)c1ccccc1	x	i	i	x	x	x
C[n+]1ccc(/C=C/c2cccs2)cc1	-16.7	i	i	0.00873	61.6*	-41.8*
CC(C)(C)n1nc2c(c1NC(=O)c1ccc(F)c(F)c1)CS(=O)(=O)C2	x	i	i	x	x	x
O=C(N/N=C/c1cccs1)c1cccc(NC(=O)c2ccc(Cl)cc2)c1	x	i	i	2.24	x	x
SMILES	Rad51 HR inh	CHT allo act	CHT inh	Cl transport mod	CHT activ conf	HEK293 MP dye
Cc1ccn2c(NC3CCCC3)c(-c3ccncc3)nc2c1	1.6	7.16*	i	-0.817	47.0*	-63*
Brc1c(-c2ccc3c(c2)OCO3)nc2ncccn12	x	6.26*	i	0.459	44.6*	-45.9*
CN(C)CCNC(=O)c1onc(CSc2ccc(F)cc2)c1C(=O)NCCN(C)C	2.9	6.7*	i	-0.451	17.5*	-20.5*
O=C1CC2(CCN(C(=O)c3c(F)cccc3Cl)CC2)Oc2ccccc21	x	8.67*	i	x	-3.0	i
O=C(N/N=C/c1ccco1)c1ccncc1	-0.5	i	i	1.67	x	x
S=c1[nH]nc(CCc2ccccc2)n1-c1ccc(Cl)cc1	-6.9	i	i	1.01	x	x
CCC(C)c1ccccc1N1CC(C(=O)N2CCN(S(=O)(=O)c3ccccc3Br)CC2)CC1=O (stereo unspecified)	x	i	i	x	x	x
Fc1ccc(-c2nnc(SCc3cccnc3)o2)cc1	-10.1	i	i	0.646	x	x
CC1=NN(C(N)=S)C(=O)C1N=Nc1ccc([N+](=O)[O-])cc1 (stereo unspecified)	x	i	i	x	x	x
CCCCC(c1nnnn1C1CCCC1)N1CCN(C2CCCC2)CC1 (stereo unspecified)	11.0	6.59*	i	x	42.8*	i
CCOc1ccccc1OC(=O)c1ccco1	7.2	i	i	-0.307	x	x
O=C(c1cccs1)N1CCCC(c2nc3c(nnn3Cc3c(Cl)cccc3Cl)c(=O)[nH]2)C1 (stereo unspecified)	x	i	i	x	x	x
Cc1cccc(Cn2c(Cc3ccccc3)nc3ccccc32)c1	6.4	9.83*	i	-2.63	4.9	i
Cc1cc(N2CCN(C)CC2)ccc1NC(=O)c1ccc(-c2ccc(Cl)cc2)o1	x	i	i	x	4.4	i
COc1ccc(Cl)cc1NC(=O)CN(C)C(=O)c1cc(-c2ccncc2)nc2ccccc12	x	7.75*	i	x	49.3*	i
COc1ccc(-n2c(-c3ccc(Cl)cc3)c[nH]c2=S)cc1	x	i	i	x	x	x
CCCCn1c(CN(C)Cc2ccccc2)nc2c1c(=O)n(C)c(=O)n2C	-0.7	6.59*	i	x	0.2	i
N#Cc1c(NC(=O)CCn2cnc3ccccc3c2=O)oc(-c2ccccc2)c1-c1ccccc1	-0.7	i	i	-0.14	4.6	i
O=C(CC1C(=O)NC2CCCCC2N1C(=O)c1ccc(F)cc1)Nc1ccccc1 (stereo unspecified)	7.3	i	i	x	x	x
O=C(c1ccc(Br)cc1)N1CCCC(c2nc(-c3cccs3)no2)C1 (stereo unspecified)	3.4	i	i	-1.78	x	x
CC(C)(C)[C@H]1C=C(C(=O)N2CCN(Cc3ccc4c(c3)OCO4)CC2)O[C@@H](OCc2ccc(CO)cc2)C1	7.1	i	i	-1.44	x	x
Cc1cc2oc(C(=O)Nc3ccc(S(=O)(=O)Nc4onc(C)c4C)cc3)cc(=O)c2cc1Cl	18.1	i	i	0.157	37.2*	-34.7*
CCN1CCN(C(=O)CCn2c(=O)c3cccn3c3cccnc32)CC1	x	i	i	x	58.2*	-30.2*
CSc1ccc(CN(C)C(=O)C(c2ccccc2)c2ccccc2)cc1	x	7.08*	i	x	34.3*	i
CCc1cc(=O)oc2cc(C)cc(OC(C)C(=O)NC3CCN(Cc4ccccc4)CC3)c12 (stereo unspecified)	x	i	i	x	53.5*	-45*

Screening results: PubChem BioAssay, several laboratories
